Experimental data published in ChEMBL document CHEMBL1155468, “Syntheses and evaluation of anticonvulsant profile and teratogenicity of novel amide derivatives of branched aliphatic carboxylic acids with 4-aminobenzensulfonamide” (J Med Chem, 2010).
The source made the active and inactive calls. No cut-off for these calls is given here.

Legend:
Mus musculus [1] = test: Teratogenic effect in SWV mouse assessed as fetuses with neural tube deffects at 301 mg/kg, ip administered on morning of day 8 of gestation; format: toxicity, organism-based; design: dose 301 mg/kg, route intraperitoneal; conditions: in vivo
Mus musculus [2] = test: Anticonvulsant activity in CF1 albino mouse assessed as inhibition of maximal electroshock-induced seizures at 300 mg/kg, ip after 0.5 hrs; format: functional, organism-based; design: dose 300 mg/kg
Method in brief: (§1)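 Test compounds suspended in 0.5% methylcellulose and given ip to adult male CF no. 1 albino mice (18-25 g) at 0.01 mL/g body weight before maximal electroshock challenge.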

Mus musculus [3] = test: Teratogenic effect in SWV mouse assessed as resorptions at 452 mg/kg, ip administered on morning of day 8 of gestation; format: toxicity, organism-based; design: dose 452 mg/kg, route intraperitoneal; conditions: in vivo
Mus musculus [4] = test: Neurotoxicity in CF1 albino mouse assessed as motor impairment at 30 mg/kg, ip after 4 hrs; format: toxicity, organism-based; design: dose 30 mg/kg, route intraperitoneal; conditions: in vivo
Mus musculus [5] = test: Anticonvulsant activity in CF1 albino mouse assessed as inhibition of subcutaneous pentylenetetrazole-induced seizures at 300 mg/kg, ip after 0.5 hrs; format: functional, organism-based; design: dose 300 mg/kg
Method in brief: (§2)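 Adult male CF no. 1 albino mice (18-25 g) dosed ip with compound suspended in 0.5% methylcellulose (0.01 mL/g). Convulsant: pentylenetetrazol dissolved in 0.9% saline as a 0.85% solution for mice, given subcutaneously.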

Mus musculus [6] = test: Anticonvulsant activity in CF1 albino mouse assessed as inhibition of subcutaneous pentylenetetrazole-induced seizures at 100 mg/kg, ip after 4 hrs; format: functional, organism-based; design: dose 100 mg/kg; method in brief: as §2
Mus musculus [7] = test: Anticonvulsant activity in CF1 albino mouse assessed as inhibition of maximal electroshock-induced seizures at 30 mg/kg, ip after 0.5 hrs; format: functional, organism-based; design: dose 30 mg/kg; method in brief: as §1
Mus musculus [8] = test: Anticonvulsant activity in CF1 albino mouse assessed as inhibition of maximal electroshock-induced seizures at 300 mg/kg, ip after 4 hrs; format: functional, organism-based; design: dose 300 mg/kg; method in brief: as §1
Mus musculus [9] = test: Anticonvulsant activity in CF1 albino mouse assessed as inhibition of maximal electroshock-induced seizures at 30 mg/kg, ip after 4 hrs; format: functional, organism-based; design: dose 30 mg/kg; method in brief: as §1
Mus musculus [10] = test: Neurotoxicity in CF1 albino mouse assessed as motor impairment at 100 mg/kg, ip after 4 hrs; format: toxicity, organism-based; design: dose 100 mg/kg, route intraperitoneal; conditions: in vivo
Mus musculus [11] = test: Neurotoxicity in CF1 albino mouse assessed as motor impairment at 300 mg/kg, ip after 4 hrs; format: toxicity, organism-based; design: dose 300 mg/kg, route intraperitoneal; conditions: in vivo
Mus musculus [12] = test: Teratogenic effect in SWV mouse assessed as dead fetuses at 91 mg/kg, ip administered on morning of day 8 of gestation; format: toxicity, organism-based; design: dose 91 mg/kg, route intraperitoneal; conditions: in vivo
Mus musculus [13] = test: Anticonvulsant activity in CF1 albino mouse assessed as inhibition of maximal electroshock-induced seizures at 100 mg/kg, ip after 0.5 hrs; format: functional, organism-based; design: dose 100 mg/kg; method in brief: as §1
Mus musculus [14] = test: Teratogenic effect in SWV mouse assessed as live fetuses at 301 mg/kg, ip administered on morning of day 8 of gestation; format: toxicity, organism-based; design: dose 301 mg/kg, route intraperitoneal; conditions: in vivo
Method in brief: (§3)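 Two-month-old nulligravid SWV females were mated overnight and checked for vaginal plugs the next morning; gestation onset was set at 10 p.m. the previous night. On gestation day 8.5, each dam received a single ip injection (0.55-2.7 mmol/kg range) or vehicle (25% aqueous Cremophor EL) at 10 μL/g body weight. Litters were scored for implants, resorptions, live and dead fetuses, and fetuses with neural tube defects.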

Mus musculus [15] = test: Anticonvulsant activity in CF1 albino mouse assessed as inhibition of subcutaneous pentylenetetrazole-induced seizures at 100 mg/kg, ip after 0.5 hrs; format: functional, organism-based; design: dose 100 mg/kg; method in brief: as §2
Mus musculus [16] = test: Teratogenic effect in SWV mouse assessed as dead fetuses at 452 mg/kg, ip administered on morning of day 8 of gestation; format: toxicity, organism-based; design: dose 452 mg/kg, route intraperitoneal; conditions: in vivo
Mus musculus [17] = test: Neurotoxicity in CF1 albino mouse assessed as motor impairment at 30 mg/kg, ip after 0.5 hrs; format: toxicity, organism-based; design: dose 30 mg/kg, route intraperitoneal; conditions: in vivo
Mus musculus [18] = test: Teratogenic effect in SWV mouse assessed as dead fetuses at 301 mg/kg, ip administered on morning of day 8 of gestation; format: toxicity, organism-based; design: dose 301 mg/kg, route intraperitoneal; conditions: in vivo
Mus musculus [19] = test: Anticonvulsant activity in CF1 albino mouse assessed as inhibition of maximal electroshock-induced seizures at 100 mg/kg, ip after 4 hrs; format: functional, organism-based; design: dose 100 mg/kg; method in brief: as §1
Mus musculus [20] = test: Teratogenic effect in SWV mouse assessed as resorptions at 181 mg/kg, ip administered on morning of day 8 of gestation; format: toxicity, organism-based; design: dose 181 mg/kg, route intraperitoneal; conditions: in vivo
Mus musculus [21] = test: Anticonvulsant activity in CF1 albino mouse assessed as inhibition of subcutaneous pentylenetetrazole-induced seizures at 300 mg/kg, ip after 4 hrs; format: functional, organism-based; design: dose 300 mg/kg; method in brief: as §2
Mus musculus [22] = test: Teratogenic effect in SWV mouse assessed as resorptions at 301 mg/kg, ip administered on morning of day 8 of gestation; format: toxicity, organism-based; design: dose 301 mg/kg, route intraperitoneal; conditions: in vivo
Mus musculus [23] = test: Teratogenic effect in SWV mouse assessed as live fetuses at 91 mg/kg, ip administered on morning of day 8 of gestation; format: toxicity, organism-based; design: dose 91 mg/kg, route intraperitoneal; conditions: in vivo
Mus musculus [24] = test: Teratogenic effect in SWV mouse assessed as live fetuses at 452 mg/kg, ip administered on morning of day 8 of gestation; format: toxicity, organism-based; design: dose 452 mg/kg, route intraperitoneal; conditions: in vivo
Mus musculus [25] = test: Anticonvulsant activity in CF1 albino mouse assessed as inhibition of subcutaneous pentylenetetrazole-induced seizures at 30 mg/kg, ip after 0.5 hrs; format: functional, organism-based; design: dose 30 mg/kg; method in brief: as §2
Mus musculus [26] = test: Neurotoxicity in CF1 albino mouse assessed as motor impairment at 300 mg/kg, ip after 0.5 hrs; format: toxicity, organism-based; design: dose 300 mg/kg, route intraperitoneal; conditions: in vivo
Mus musculus [27] = test: Neurotoxicity in CF1 albino mouse assessed as motor impairment at 100 mg/kg, ip after 0.5 hrs; format: toxicity, organism-based; design: dose 100 mg/kg, route intraperitoneal; conditions: in vivo
Mus musculus [28] = test: Anticonvulsant activity in CF1 albino mouse assessed as inhibition of subcutaneous pentylenetetrazole-induced seizures at 30 mg/kg, ip after 4 hrs; format: functional, organism-based; design: dose 30 mg/kg; method in brief: as §2
Mus musculus [29] = test: Teratogenic effect in SWV mouse assessed as resorptions at 91 mg/kg, ip administered on morning of day 8 of gestation; format: toxicity, organism-based; design: dose 91 mg/kg, route intraperitoneal; conditions: in vivo
Mus musculus [30] = test: Teratogenic effect in SWV mouse assessed as live fetuses at 522 mg/kg, ip administered on morning of day 8 of gestation; format: toxicity, organism-based; design: dose 522 mg/kg, route intraperitoneal; conditions: in vivo
Method in brief: (§4)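 SWV inbred mice: two-month-old nulligravid females mated overnight with males and checked for vaginal plugs next morning; gestation onset taken as 10 p.m. the previous night. On gestation day 8.5 each dam got one ip injection, 0.55–2.7 mmol/kg, in 25% aqueous Cremophor EL (vehicle controls dosed alike), 10 μL/g body weight. Litters and implants tallied; resorptions and live fetuses reported as counts with percentages.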

Mus musculus [31] = test: Teratogenic effect in SWV mouse assessed as resorptions at 783 mg/kg, ip administered on morning of day 8 of gestation; format: toxicity, organism-based; design: dose 783 mg/kg, route intraperitoneal; conditions: in vivo; method in brief: as §4
Mus musculus [32] = test: Teratogenic effect in SWV mouse assessed as resorptions at 522 mg/kg, ip administered on morning of day 8 of gestation; format: toxicity, organism-based; design: dose 522 mg/kg, route intraperitoneal; conditions: in vivo; method in brief: as §4
Rattus norvegicus [33] = test: Anticonvulsant activity in Sprague-Dawley rat assessed as inhibition of maximal electroshock-induced seizures at 30 mg/kg, po after 4 hrs
Rattus norvegicus [34] = test: Anticonvulsant activity in Sprague-Dawley rat assessed as inhibition of maximal electroshock-induced seizures at 30 mg/kg, po after 15 mins
Mus musculus [35] = test: Teratogenic effect in SWV mouse assessed as live fetuses at 783 mg/kg, ip administered on morning of day 8 of gestation; format: toxicity, organism-based; design: dose 783 mg/kg, route intraperitoneal; conditions: in vivo; method in brief: as §4
Mus musculus [36] = test: Teratogenic effect in SWV mouse assessed as resorptions at 159 mg/kg, ip administered on morning of day 8 of gestation; format: toxicity, organism-based; design: dose 159 mg/kg, route intraperitoneal; conditions: in vivo; method in brief: as §4
Mus musculus [37] = test: Teratogenic effect in SWV mouse assessed as fetuses with neural tube deffects at 522 mg/kg, ip administered on morning of day 8 of gestation; format: toxicity, organism-based; design: dose 522 mg/kg, route intraperitoneal; conditions: in vivo; method in brief: as §3
Mus musculus [38] = test: Teratogenic effect in SWV mouse assessed as dead fetuses at 522 mg/kg, ip administered on morning of day 8 of gestation; format: toxicity, organism-based; design: dose 522 mg/kg, route intraperitoneal; conditions: in vivo
Method in brief: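 Inbred SWV mice, which are susceptible to VPA-induced neural tube defects. Two-month-old nulligravid females were mated overnight and checked for vaginal plugs next morning; gestation onset was taken as 10 p.m. the prior night. On gestation day 8.5, each dam received a single ip dose (range 0.55-2.7 mmol/kg) in 25% aqueous Cremophor EL at 10 μL/g. Dead fetuses were counted per implants.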

Rattus norvegicus [39] = test: Anticonvulsant activity in Sprague-Dawley rat assessed as inhibition of maximal electroshock-induced seizures at 30 mg/kg, po after 30 mins
Rattus norvegicus [40] = test: Anticonvulsant activity in Sprague-Dawley rat assessed as inhibition of maximal electroshock-induced seizures at 30 mg/kg, po after 1 hr
Mus musculus [41] = test: Teratogenic effect in SWV mouse assessed as live fetuses at 159 mg/kg, ip administered on morning of day 8 of gestation; format: toxicity, organism-based; design: dose 159 mg/kg, route intraperitoneal; conditions: in vivo; method in brief: as §3
Mus musculus [42] = test: Teratogenic effect in SWV mouse assessed as resorptions at 316 mg/kg, ip administered on morning of day 8 of gestation; format: toxicity, organism-based; design: dose 316 mg/kg, route intraperitoneal; conditions: in vivo; method in brief: as §4
Mus musculus [43] = test: Teratogenic effect in SWV mouse assessed as live fetuses at 316 mg/kg, ip administered on morning of day 8 of gestation; format: toxicity, organism-based; design: dose 316 mg/kg, route intraperitoneal; conditions: in vivo; method in brief: as §4

Row | SMILES | Activity (Mus musculus [2]) | Activity (Mus musculus [4]) | Activity (Mus musculus [5]) | Activity (Mus musculus [6]) | Activity (Mus musculus [7]) | Activity (Mus musculus [8]) | Activity (Mus musculus [9]) | Activity (Mus musculus [10]) | Activity (Mus musculus [11]) | Activity (Mus musculus [13]) | Activity (Mus musculus [15]) | Activity (Mus musculus [17]) | Activity (Mus musculus [19]) | Activity (Mus musculus [21]) | Activity (Mus musculus [25]) | Activity (Mus musculus [26]) | Activity (Mus musculus [27]) | Activity (Mus musculus [28]) | further results
1 | CCCC(CCC)C(=O)O [VALPROIC ACID] | Active | Non-toxic | Active | inactive | inactive | inactive | inactive | Non-toxic | Non-toxic | inactive | inactive | Non-toxic | inactive | inactive | inactive | Toxic | Non-toxic | inactive | Activity (Mus musculus [1]): 1.5%; Activity (Mus musculus [3]): 11.3%; Activity (Mus musculus [12]): 0.7%; Activity (Mus musculus [14]): 86.4%; Activity (Mus musculus [16]): 0.6%; Activity (Mus musculus [18]): 2.6%; Activity (Mus musculus [20]): 7.7%; Activity (Mus musculus [22]): 11%; Activity (Mus musculus [23]): 93.6%; Activity (Mus musculus [24]): 88.1%; Activity (Mus musculus [29]): 5.7%
2 | NS(=O)(=O)c1ccc(NC(=O)Cc2ccccc2)cc1 | Active | Non-toxic | inactive | inactive | inactive | Active | inactive | Non-toxic | Non-toxic | Active | inactive | Non-toxic | Active | inactive | inactive | Non-toxic | Non-toxic | inactive | Activity (Mus musculus [30]): 63.7%; Activity (Mus musculus [31]): 83.3%; Activity (Mus musculus [32]): 34.5%; Activity (Rattus norvegicus [33]): Active; Activity (Rattus norvegicus [34]): inactive; Activity (Mus musculus [35]): 16.7%; Activity (Mus musculus [36]): 6.2%; Activity (Mus musculus [37]): 3%; Activity (Mus musculus [38]): 1.8%; Activity (Rattus norvegicus [39]): inactive; Activity (Rattus norvegicus [40]): Active; Activity (Mus musculus [41]): 93.8%; Activity (Mus musculus [42]): 3.6%; Activity (Mus musculus [43]): 96.4%
